85 compounds from PubChem BioAssay AID624324 (Broad Institute, 2012) can be followed below.

Calls of active or inactive are those of the source.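 Rule for the calls: active = fitted AC50 at or under twice the sample's top valid tested dose, with viability loss; inconclusive = flat curve with 30 to 70% viability loss, or poor fit; inactive = the rest, including shifts toward viability gain.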

Tested on in the first assay: not listed separately
Description: cytotoxicity in MITF-independent A375 cells – cell-based, CellTiter-Glo luminescence, dry powder, set 3, counter-screen for MITF inhibitor project, dose response (AID 624324). Conditions: A375 melanoma viability, CellTiter-Glo ATP luminescence, 24 h; at 35 µM (top of the series). In outline: (§1)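 Assay system: A375 melanoma cells, MITF-independent; input: 3000 cells per well; buffer or medium: phenol red-free DMEM supplemented with 10% FBS; technique: CellTiter-Glo luminescence measuring cellular ATP; compound dosing: multi-dose compound series, pinned; schedule: 24 h exposure at 37 °C, 5 min detection at RT; read-out basis: viability from ATP content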
For orientation: Cellular ATP, detected with luciferase, serves as a proxy for viable cell number.
In the case of `NC1=C(c2ccccc2)C(=O)c2ccccc2C1=O`, the activity change, negative = viability loss is -6.89% (inactive).
Take `C=CCNC1=C(NCCCN2CCOCC2)C(=O)c2ccccc2C1=O`: the activity change, negative = viability loss was 1.84% (inactive).

The subject of the next assay is A375 melanoma viability, CellTiter-Glo ATP luminescence, 24 h. Described as above.
Details: not given
The gist of the method: as §1
As for `CCN(CC)CCNC1=C(Nc2ccccc2)C(=O)c2ccccc2C1=O`, the AC50 is > 70 µM (inactive).
The same measure, in the same setting: the result for `COc1ccc(C2=C(NC(=O)c3ccc(Cl)cc3)C(=O)c3ccccc3C2=O)cc1` reads 27.7 µM.
`O=C1C=C(Nc2ccccc2)C(=O)c2ccccc21`: the concentration at half-maximal activity (AC50) was 13.9 µM.
Same read-out and setting: the result for `O=C1C(NS(=O)(=O)c2cccs2)=C(N2CCCCC2)C(=O)c2ccccc21` reads > 70 µM (inactive); that for `CN1CCN(C2=C(NC(=O)c3ccccc3)C(=O)c3ccccc3C2=O)CC1`, 13.6 µM.
Turning to `COc1ccc(C(=O)NC2=C(c3ccc(OC)cc3)C(=O)c3ccccc3C2=O)cc1`, the AC50 was 14.9 µM.
The same measure, in the same setting: the result for `O=C(NC1=C(N2CCCCC2)C(=O)c2ccccc2C1=O)c1ccccc1` reads > 70 µM (inactive).
With `CN1CCN(C2=C(NS(=O)(=O)c3ccc(Br)s3)C(=O)c3ccccc3C2=O)CC1`, the AC50 was > 70 µM (inactive).
On the same count and under the same terms, the figure for `C=CCNC1=C(N(C)C(C)=O)C(=O)c2ccccc2C1=O` is 9.29 µM.
On the same count and under the same terms, the result for `NC1=C(NC(=O)c2ccccc2)C(=O)c2ccccc2C1=O` reads > 70 µM (inactive); that for `O=C1C(NS(=O)(=O)c2ccc(Br)s2)=C(N2CCSCC2)C(=O)c2ccccc21`, > 70 µM (inactive).
On the same count and under the same terms, the figure for `CC(=O)N(C)C1=C(N2CCCCC2)C(=O)c2ccccc2C1=O` is 29.1 µM; for `Cc1ccc(C(=O)NC2=C(c3ccc(OC(F)(F)F)cc3)C(=O)c3ccccc3C2=O)o1` it is 30.4 µM; for `CCN1CCN(C2=C(NC(=O)c3ccccc3)C(=O)c3ccccc3C2=O)CC1` it is 25 µM.
In the case of `CC(=O)N(C)C1=C(N2CCOCC2)C(=O)c2ccccc2C1=O`, the concentration at half-maximal activity (AC50) was 32.9 µM.
Take `CCN(CC)CCCNC1=C(N(C)C(C)=O)C(=O)c2ccccc2C1=O`: the AC50 is 6.19 µM.
Still for that read-out and setting: the figure for `C=CCNC1=C(N2CCN(CC)CC2)C(=O)c2ccccc2C1=O` is 15.7 µM; for `CC(=O)N(C)C1=C(N2CCN(C)CC2)C(=O)c2ccccc2C1=O` it is 15.6 µM.
With `O=C(NC1=C(c2ccc(OC(F)(F)F)cc2)C(=O)c2ccccc2C1=O)c1ccccc1`, the AC50 was 23.6 µM.
In the case of `O=C1C(NS(=O)(=O)c2cccs2)=C(N2CCOCC2)C(=O)c2ccccc21`, the AC50 is > 70 µM (inactive).
For the compound `C=CCNC1=C(NS(=O)(=O)c2cccs2)C(=O)c2ccccc2C1=O`, the AC50 is > 70 µM (inactive).
As for `C=CCNC1=C(N2CCOCC2)C(=O)c2ccccc2C1=O`, the AC50 is 22.8 µM.
As to `O=C(NC1=C(c2ccc(OC(F)(F)F)cc2)C(=O)c2ccccc2C1=O)c1ccco1`, the half-maximal activity concentration (AC50) was 28 µM.
The same measure, in the same setting: the result for `O=C1C(NS(=O)(=O)c2ccccc2)=C(N2CCCCC2)C(=O)c2ccccc21` reads > 70 µM (inactive).
The same measure, in the same setting: the figure for `CC(=O)NC1=C(c2cccc(Cl)c2)C(=O)c2ccccc2C1=O` is 9.51 µM; for `O=C(NC1=C(c2ccccc2)C(=O)c2ccccc2C1=O)c1ccccc1` it is 27.9 µM; for `O=C1C(NS(=O)(=O)c2ccc(Br)cc2)=C(c2ccccc2)C(=O)c2ccccc21` it is > 70 µM (inactive).
On the same count and under the same terms, the figure for `COc1ccc(C2=C(NC(=O)c3ccccc3OC)C(=O)c3ccccc3C2=O)cc1` is 25.5 µM.
With `O=C1C(NS(=O)(=O)c2ccc(Br)s2)=C(N2CCOCC2)C(=O)c2ccccc21`, the AC50 was > 70 µM (inactive).
`O=C1C(Nc2ccccc2)=C(NS(=O)(=O)c2ccccc2[N+](=O)[O-])C(=O)c2ccccc21`: the AC50 was > 70 µM (inactive).
Take `O=C(NC1=C(c2ccccc2)C(=O)c2ccccc2C1=O)c1ccco1`: the AC50 was 13.8 µM.
With `O=C1C(NS(=O)(=O)c2ccc(Br)cc2)=C(N2CCCCC2)C(=O)c2ccccc21`, the AC50 is > 70 µM (inactive).
On the same count and under the same terms, the figure for `CC1CCN(CC(CS(=O)(=O)c2ccc([N+](=O)[O-])cc2)N2CCC(C)CC2)CC1` (stereo not given) is > 70 µM (inactive).
Still for that read-out and setting: the result for `C=CCNC1=C(Nc2ccccc2)C(=O)c2ccccc2C1=O` reads > 70 µM (inactive); that for `O=C1C(NS(=O)(=O)c2ccc(Br)cc2)=C(N2CCSCC2)C(=O)c2ccccc21`, > 70 µM (inactive).
The same measure, in the same setting: the figure for `COc1ccc(C2=C(NC(=O)c3cccc(OC)c3)C(=O)c3ccccc3C2=O)cc1` is 27.2 µM; for `C=CCNC1=C(N2CCN(C)CC2)C(=O)c2ccccc2C1=O` it is 20.9 µM.
Regarding `CC(=O)NC1=C(c2ccc(Cl)cc2)C(=O)c2ccccc2C1=O`, the AC50 was 10.4 µM.
For the compound `C=CCNC1=C(NS(=O)(=O)c2ccc(Br)cc2)C(=O)c2ccccc2C1=O`, the AC50 was > 70 µM (inactive).
The same measure, in the same setting: the figure for `COc1cccc(-c2cc(C(=O)NC3=C(Cl)C(=O)c4ccccc4C3=O)ccc2OC)c1` is > 70 µM (inactive).
Regarding `Cc1ccc(C(=O)NC2=C(c3ccccc3)C(=O)c3ccccc3C2=O)o1`, the half-maximal activity concentration (AC50) is 16 µM.
Consider `COc1ccc(C(=O)NC2=C(c3ccc(OC(F)(F)F)cc3)C(=O)c3ccccc3C2=O)cc1`, for which the AC50 was 32.2 µM.
As for `O=C(NC1=C(N2CCCCC2)C(=O)c2ccccc2C1=O)c1ccc(Br)cc1`, the AC50 is > 70 µM (inactive).
Same read-out and setting: the result for `COc1cccc(C2=C(NC(=O)c3ccccc3)C(=O)c3ccccc3C2=O)c1` reads 16.2 µM; that for `O=C(CNc1cccc2ccccc12)N/N=C/c1ccc([N+](=O)[O-])o1`, > 70 µM (inactive).
Still for that read-out and setting: the result for `O=C1C(NS(=O)(=O)c2ccc(Br)cc2)=C(N2CCOCC2)C(=O)c2ccccc21` reads > 70 µM (inactive); that for `C=CCNC1=C(N2CCCCC2)C(=O)c2ccccc2C1=O`, 19.6 µM; that for `O=C1C(NS(=O)(=O)c2ccccc2)=C(N2CCOCC2)C(=O)c2ccccc21`, 13.8 µM.
Same read-out and setting: the result for `COc1ccc(C2=C(NC(=O)c3ccccc3Cl)C(=O)c3ccccc3C2=O)cc1` reads 12.2 µM.
As to `CCN1CCN(C2=C(NS(=O)(=O)c3cccs3)C(=O)c3ccccc3C2=O)CC1`, the AC50 was > 70 µM (inactive).
Regarding `Cc1nc2ccccc2n1/N=C/c1ccc([N+](=O)[O-])s1`, the AC50 is > 70 µM (inactive).
Consider `O=C1C(Nc2ccccc2)=C(N2CCN(c3ccccc3)CC2)C(=O)c2ccccc21`, for which the AC50 was > 70 µM (inactive).
Same read-out and setting: the figure for `COc1ccc(C2=C(NC(C)=O)C(=O)c3ccccc3C2=O)cc1` is 13.3 µM.
Still for that read-out and setting: the result for `O=C1C(NS(=O)(=O)c2ccc(Br)s2)=C(N2CCCCC2)C(=O)c2ccccc21` reads > 70 µM (inactive).
The same measure, in the same setting: the figure for `C=CCNC1=C(Cl)C(=O)c2ccccc2C1=O` is > 70 µM (inactive); for `C=CCNC1=C(NC(=O)c2ccccc2)C(=O)c2ccccc2C1=O` it is > 70 µM (inactive).
For the compound `NC1=CC(=O)c2ccccc2C1=O`, the AC50 was > 70 µM (inactive).
`CCN1CCN(C2=C(N(C)C(C)=O)C(=O)c3ccccc3C2=O)CC1`: the AC50 is 15.2 µM.
Regarding `CCN1CCN(C2=C(NS(=O)(=O)c3ccc(Br)s3)C(=O)c3ccccc3C2=O)CC1`, the AC50 is > 70 µM (inactive).
Still for that read-out and setting: the figure for `C=CCNC1=C(NCCCN(CC)CC)C(=O)c2ccccc2C1=O` is 22 µM; for `CN1CCN(C2=C(Nc3ccccc3)C(=O)c3ccccc3C2=O)CC1` it is 27.2 µM; for `CCN(CC)CCCCNC1=C(Nc2ccccc2)C(=O)c2ccccc2C1=O` it is > 70 µM (inactive).
Still for that read-out and setting: the result for `O=C(NC1=C(N2CCSCC2)C(=O)c2ccccc2C1=O)c1ccc(Br)cc1` reads > 70 µM (inactive).
Turning to `O=C1C(NCCCN2CCOCC2)=C(Nc2ccccc2)C(=O)c2ccccc21`, the AC50 is > 70 µM (inactive).
`O=C(NC1=C(N2CCOCC2)C(=O)c2ccccc2C1=O)c1ccccc1`: the AC50 was 26.9 µM.
For the compound `CCN1CCN(C2=C(NC(=O)c3ccc(Br)cc3)C(=O)c3ccccc3C2=O)CC1`, the AC50 is 18.4 µM.
`O=C1C(Nc2ccccc2)=C(N2CCOCC2)C(=O)c2ccccc21`: the AC50 was > 70 µM (inactive).
For `COc1ccc(C2=C(N)C(=O)c3ccccc3C2=O)cc1`, the AC50 was > 70 µM (inactive).
For `CCN1CCN(C2=C(NS(=O)(=O)c3ccc(Br)cc3)C(=O)c3ccccc3C2=O)CC1`, the AC50 was > 70 µM (inactive).
Still for that read-out and setting: the figure for `COc1ccc(C(=O)NC2=C(c3ccccc3)C(=O)c3ccccc3C2=O)cc1` is 24.8 µM.
The same measure, in the same setting: the figure for `COc1ccc(C2=C(NC(=O)c3cccc(Cl)c3)C(=O)c3ccccc3C2=O)cc1` is 16.8 µM.
In the case of `CC(=O)NC1=C(c2ccccc2)C(=O)c2ccccc2C1=O`, the AC50 was 12.1 µM.
On the same count and under the same terms, the figure for `C=CCNC1=C(N2CCSCC2)C(=O)c2ccccc2C1=O` is 11.3 µM; for `C[C@@H](NC1=C(Nc2ccccc2)C(=O)c2ccccc2C1=O)c1ccccc1` it is > 70 µM (inactive).
Still for that read-out and setting: the result for `O=C(NC1=C(c2ccccc2)C(=O)c2ccccc2C1=O)c1ccc(Br)cc1` reads 26.4 µM; that for `O=C(NC1=C(c2ccc(OC(F)(F)F)cc2)C(=O)c2ccccc2C1=O)c1ccccc1F`, 36.6 µM; that for `CN1CCN(C2=C(NC(=O)c3ccc(Br)cc3)C(=O)c3ccccc3C2=O)CC1`, 15.2 µM.
Same read-out and setting: the result for `COC1=C(NS(=O)(=O)c2ccccc2)C(=O)c2ccccc2C1=O` reads > 70 µM (inactive); that for `O=C1C(Nc2ccccc2)=C(N2CCSCC2)C(=O)c2ccccc21`, > 70 µM (inactive).
`O=C(NC1=C(Cl)C(=O)c2ccccc2C1=O)c1ccccc1`: the AC50 is 29.9 µM.
Same read-out and setting: the result for `C=CCNC1=C(NCCN(CC)CC)C(=O)c2ccccc2C1=O` reads 35.2 µM.
With `O=C1C(NS(=O)(=O)c2ccc(Br)cc2)=C(c2ccc(OC(F)(F)F)cc2)C(=O)c2ccccc21`, the AC50 was > 70 µM (inactive).
For `CC(=O)NC1=C(c2ccc3c(c2)oc2ccccc23)C(=O)c2ccccc2C1=O`, the AC50 is 24.7 µM.

Usually AC50 stands for the concentration giving half of the maximal activity seen.
